Compound activity from PubChem BioAssay.
A selection: hits, their analogues and other compounds. The true share with any hit is near 4.8%.
T cruzi repl: inhibitors of intracellular T. cruzi growth, primary screen, luminescence, NIH3T3 host cells; inhibition, % (no concentration beside the values); T. cruzi beta-gal in NIH3T3, 90 h; hit rate 1.4% among 300,000; AID 1885, 2009;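 active = mean inhibition across valid replicates above about 55%, limit read from the data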;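 note: signal also drops with host cell toxicity which is not excluded here; 0% = plate median of DMSO wells and 100% = zero luminescence signal; higher percent means less beta-gal luminescence so fewer parasites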
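assay system = mouse NIH/3T3 fibroblasts infected with β-gal-expressing T. cruzi Tulahuen C4 | input = 5,000 NIH/3T3 host cells per well | buffer or medium = DMEM plus 2% FBS | timing = 3 h host attachment, then at least 90 h co-culture | measured by = GalScreen luminescence, 60 min | evaluation = luminescence reflecting intracellular parasite burden, expressed as percent inhibition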
Mot1-301 SUMO: yeast Mot1-301 growth rescue at high temperature, primary screen, SUMOylation pathway inhibitor project, S. cerevisiae, ATP luminescence, 38.5C. S. cerevisiae Mot1-301 growth rescue; percent above DMSO median, 100 means doubled. growth rescue, % at 18.8 µM. hit rate 1% among 320,000. AID 2716, 2010;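 active = every valid replicate shows activation above 250% relative to neutral control wells; inactive = the rest, any valid replicate at or below 250%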;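 note: OY570 slx delta 5 strain wells were the positive control but not used for scaling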
WT yeast gro inh: growth inhibition of WT strain, primary screen, mitochondrial fusion inhibitor project, WT and mutant strains, chemical genetic | mitochondrial fusion phenotypic screen | inhibition, % at 10 µM | hit rate 2.1% among 190,000; in the data active = inhibition above about 58%; tested in S. cerevisiae
Efflux pump mplx: inhibitors of Candida efflux pumps in yeast, primary screen, S. cerevisiae, Nile Red, multiplex | S. cerevisiae Candida pump triplex | inhibition, % at 10 µM | hit rate 0.44% among 330,000 | AID 485275, 2010;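 active = plate passing quality check with inhibition over a set limit, or well fluorescence over plate mean plus 4 SD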;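 note: Nile Red retained in pooled yeast measured as flow cytometry median fluorescence; 0% = buffer negative control and 100% = Enniatin B positive control; higher means more Nile Red kept so more efflux inhibition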
CSC inhib: cancer stem cell viability inhibitors, primary screen, luminescence; hit rate 1.1% among 300,000; inhibition, % at 7.5 µM; cancer stem cell-like cells viability; in the data active = inhibition above about 75%; tested in HMLE shEcad cells
Beta apoptosis: inhibitors of cytokine-induced beta cell apoptosis, primary screen, luminescence. INS-1E cytokine-induced death, ATP luminescence, 48 h; percent of positive-control rescue, neutral wells zero. protection from apoptosis, % (no concentration beside the values). hit rate 0.8% among 300,000;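 active = Every replicate reaches about 75%, or at least half do and their mean reaches it too, limit read from the data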;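 note: 0% = cytokine-treated negative control wells and 100% = positive control rescue; higher means more ATP so stronger rescue from cytokine killing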
Starred values were filed as active, the others as inactive; i = inactive; u = inconclusive; x = no result shown.

SMILES | T cruzi repl | Mot1-301 SUMO | WT yeast gro inh | Efflux pump mplx | CSC inhib | Beta apoptosis
O=C(c1c(F)cccc1F)N1CCN(CCOc2ccccc2)CC1 | -9 | -7 | x | 0 | -24 | 6
CCOC(=O)c1c(NC(=O)OC)sc(C(=O)N(C)C)c1C | -2 | -28 | 71* | 0 | -6 | -15
CC1(C)NC(=O)N(CC(=O)OCC(=O)Nc2cccc(S(N)(=O)=O)c2)C1=O | -7 | 8 | 7 | 0 | 3 | -5
CCNC(=O)C1CC(=O)N(CCCc2ccccc2)C(=Nc2ccccc2)S1 (configuration not stated) | 29 | -2 | x | 0 | 3 | -7
CCCCC1(Cc2ccc([N+](=O)[O-])cc2)C(=O)N(c2ccccc2)N(c2ccccc2)C1=O | 18 | 10 | 32 | 0 | 6 | 101*
O=C(Nc1nccs1)c1ccc(S(=O)(=O)N2CCCCC2)cc1 | -3 | -7 | 11 | 0 | -15 | x
O=C(N/N=C/c1cccc(Cl)c1)C1CCCC1 | 4 | -3 | x | 0 | 4 | -3
Fc1ccc(CN(Cc2ccccc2)C(c2cccs2)c2nnnn2C2CCCCC2)cc1 (configuration not stated) | u | 162 | -1 | 0 | 16 | 94*
C[N+]1=C(/C=C/Nc2ccccc2Cl)C(C)(C)c2ccccc21 | 37 | -4 | 48 | 0 | 0 | 99*
Oc1ccc(/C=N/n2cc(-c3ccccc3)[nH]c2=S)cc1 | -10 | x | 16 | 0 | 10 | 3
COc1ccccc1/C=C/C(=O)OCC(=O)N1c2ccccc2CC1C (configuration not stated) | x | -3 | x | 0 | x | -5
CC(=O)Nc1ccc(OCC(O)CN2CCN(c3ccc(C)c(Cl)c3)CC2)cc1 (configuration not stated) | 8 | 21 | -3 | 0 | 120* | 12
COc1ccc(-c2nc3nc(N)nn3cc2C)cc1F | -12 | 5 | -3 | 0 | 1 | 1
Cc1ccc(-c2cc(C(F)F)n3ncc(C(=O)N4CCCCC4c4cccnc4)c3n2)cc1 (configuration not stated) | 63* | 548* | 47 | 0 | -13 | 4
CCCc1ccc(O)c(N=Cc2cc(Br)cc(OCC)c2O)c1 | -5 | i | 4 | 0 | 91* | -7
Cc1nc2c(-c3ccc(F)cc3)c(C)nn2c(C)c1CCC(=O)N1CCN(c2ccccc2)CC1 | 35 | 2 | 39 | 0 | 34 | -1
O=C(CSc1nc2[nH]ncc2c(=O)n1-c1ccc(Cl)c(Cl)c1)NCc1ccccc1Cl | 58* | 57 | -1 | 0 | -9 | 3
Cc1nc(C)c(-c2csc(Nc3ccc(F)cc3)n2)s1 | 1 | 23 | 73* | 0 | 31 | -4
CCOC(=O)c1ccc(NC(=O)NCc2cccnc2)cc1 | 4 | -13 | x | 0 | -3 | 101*
Cc1noc(/C=C/c2ccco2)c1S(=O)(=O)N1CCC(C(=O)N2c3ccccc3CC2C)CC1 (configuration not stated) | 58* | 5 | 10 | 0 | 23 | -1
Cc1cc(C(=O)NCC23CC4CC(CC(C4)C2)C3)c(C)o1 | 61* | -2 | 10 | 0 | -3 | 6
CCn1c2ccccc2c2cc(CNCc3ccc(OC)cc3OC)ccc21 | 48 | 3 | 84* | 0 | -1 | 9
CC1CCCC(NC(=O)COC(=O)CN2C(=O)C3CCCCC3C2=O)C1C (configuration not stated) | -9 | -11 | -3 | 0 | -2 | -5
COC(=O)CCN1CCC(c2cc(-c3cccc(C(F)(F)F)c3)n[nH]2)CC1 | 9 | 320* | x | 0 | -8 | -6
COc1ccc(-c2nnc(C)c3nocc23)cc1 | 3 | -4 | x | 0 | 3 | -1
SMILES | T cruzi repl | Mot1-301 SUMO | WT yeast gro inh | Efflux pump mplx | CSC inhib | Beta apoptosis
COc1cc(/C=C/c2noc(-c3ccccc3O)n2)ccc1OC(C)=O | -23 | 85 | x | 0 | 103* | -6
Cc1noc(COc2ccccc2OCC(N)=O)n1 | -33 | -2 | x | 0 | -21 | x
CCOc1ccccc1CN1CCN(Cc2nc3ccccc3s2)CC1CCO (configuration not stated) | 58* | 5 | 5 | 0 | 1 | -1
C[C@H](N)C(=O)N1CCC(C(=O)N[C@@H](Cc2ccccc2)C(=O)Nc2ccc(F)cc2)CC1 | 2 | 10 | x | 0 | -7 | x
CCCCCOc1ccc(CSC(=N)N)cc1[N+](=O)[O-] | 23 | 2 | 77* | 0 | 67 | -3
Cc1ccc([N+](=O)[O-])cc1NC(=S)NC(=O)C(C)(C)C | -7 | -9 | 9 | 0 | 0 | -4
COC(=O)c1ccc2c(=O)n(-c3ccccc3)c(SCN3C(=O)c4ccccc4C3=O)nc2c1 | 6 | 19 | -7 | 0 | -5 | 106*
O=C(CN1C(=O)NC2(CCCCC2)C1=O)N1CCOCC1 | x | -19 | x | 0 | -5 | -1
Cc1occc1C(=O)NNC(=O)c1ccc(F)cc1 | -6 | 2 | -24 | 0 | -17 | 5
COc1ccc(Nc2nc(-c3ccccc3)nc3ccccc23)cc1 | 42 | -2 | x | 0 | 73 | x
O=C(NNC1=Nc2cccc3cccc1c23)c1ccc(Br)cc1 | 62* | 103 | 57 | 0 | 21 | 60
CCC(CNc1cc(OC)cc2cccnc12)NC1CCCCC1 (configuration not stated) | 41 | 18 | x | 0 | 27 | 101*
O=C(c1cccc(C(F)(F)F)c1)C1CCCN(Cc2ccc(OCCO)cc2)C1 (configuration not stated) | 63* | 9 | 1 | 0 | 25 | 1
Cc1cc(=O)n2nc(N3CCC(C(=O)NCc4ccccc4)CC3)sc2n1 | 5 | 92 | x | 0 | 9 | 0
NS(=O)(=O)c1ccc(N2N=C(c3ccccc3)CC2c2cccc(Cl)c2)cc1 (configuration not stated) | x | x | x | 0 | x | x
CC(=O)Nc1ccc(S(=O)(=O)NCC(=O)OCC(=O)N2CCCCCC2)cc1 | x | -6 | x | 0 | -5 | 1
COc1cc([N+](=O)[O-])ccc1NC(=O)CC1SC(=Nc2ccc(F)cc2)N(CCC2=CCCCC2)C1=O (configuration not stated) | 52 | -7 | 1 | -7 | u | 110*
Cc1ccc(C(=C2C3C=CC2C2C(=O)NC(=O)C32)c2ccc(C)cc2)cc1 (configuration not stated) | 32 | 17 | 83* | 0 | 28 | -3
O=C(CCN1C(=O)/C(=C\c2cccs2)SC1=S)NC1=NCCS1 | -5 | -3 | 76* | 0 | -1 | 0
CCCn1ncc(CN2CCCC(C(=O)c3cccc(OC(C)C)c3)C2)c1C (configuration not stated) | 55* | 342 | x | 0 | 37 | -2
